A short description of data set [1]: Toxicity in Sprague-Dawley rat assessed as inhibition of granulopoiesis by measuring reduction in neutrophil count at 50 mg/kg, po administered daily for 5 days measured on day 6 in presence of docetaxel by microscopic analysis relative to control. The format is organism-based. Conditions: in vivo, 144 h, time 6 day. An outline of the steps: (§1)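 Male Sprague-Dawley rats, n = 10 per group: docetaxel 5 mg/kg i.v. once, or oral inhibitor daily for 5 days (30, 50 or 7 mg/kg depending on agent), alone or combined with docetaxel, against vehicles. Total neutrophil and platelet counts in blood collected on day 6; Tukey-Kramer test versus vehicle.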

The next data set concerns the target Bcl-2-like protein 1 (Homo sapiens, UniProt Q07817). Description: Binding affinity to Bcl-xl (unknown origin) assessed as dissociation constant incubated for 1 hrs by TR-FRET assay. (In general: TR-FRET usually uses a lanthanide donor and a delayed reading to cut background.)
For a further data set, the system named is MOLT-4. Nature of the data set: Antiproliferative activity against Bcl-xl dependent human MOLT-4 cells assessed as reduction in cell viability by measuring effect concentration by CellTiter-Glo reagent based assay. The format is functional. In general terms: Cellular ATP, detected with luciferase, serves as a proxy for viable cell number.
Data set [2] addresses Induced myeloid leukemia cell differentiation protein Mcl-1 (Homo sapiens, UniProt Q07820). Description: Binding affinity to MCL-1 (unknown origin) assessed as dissociation constant incubated for 1 hrs by TR-FRET assay.
Data set [3] is described as follows: Toxicity in Sprague-Dawley rat assessed as inhibition of granulopoiesis by measuring reduction in neutrophil count at 50 mg/kg, po administered daily for 5 days measured on day 6 by microscopic analysis relative to control. The format is organism-based. Set-up: scale not given: the % may be the effect or the level left. The following applies: in vivo, 144 h, time 6 day. An outline of the steps:
as §1

A short description of data set [4]: Toxicity in Sprague-Dawley rat assessed as inhibition of […] by measuring reduction in circulating platelets at 50 mg/kg, po administered daily for 5 days and measured on day 6 by microscopic analysis. Conditions: in vivo, 144 h, time 6 day. The format is organism-based. An outline of the steps:
as §1

In the next data set the target is T1, Bcl-2-like protein 2 (Homo sapiens, UniProt Q92843).
T1 sequence (Q92843 whole entry): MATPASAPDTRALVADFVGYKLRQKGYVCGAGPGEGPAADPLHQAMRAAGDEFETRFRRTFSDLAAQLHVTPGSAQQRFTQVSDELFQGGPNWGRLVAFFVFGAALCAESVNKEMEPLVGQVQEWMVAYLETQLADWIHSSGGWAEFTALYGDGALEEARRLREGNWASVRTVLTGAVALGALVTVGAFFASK
Description: Binding affinity to BCL-W (unknown origin) assessed as dissociation constant incubated for 1 hrs by TR-FRET assay.

Data set [5] has as its target Apoptosis regulator Bcl-2 (Homo sapiens, UniProt P10415). Nature of the data set: Binding affinity to Bcl-2 (unknown origin) assessed as dissociation constant incubated for 1 hrs by TR-FRET assay.
Data set [6] in a line: Toxicity in Sprague-Dawley rat assessed as inhibition of granulopoiesis by measuring reduction in neutrophil count at 30 mg/kg, po administered daily for 5 days measured on day 6 in the presence of docetaxel by microscopic analysis relative to control. The format is organism-based. The following applies: in vivo, 144 h, time 6 day. An outline of the steps:
as §1

Data set [7] in a line: Toxicity in Sprague-Dawley rat assessed as inhibition of […] by measuring reduction in circulating platelets at 30 mg/kg, po administered daily for 5 days and measured on day 6 by microscopic analysis. The format is organism-based. Conditions: in vivo, 144 h, time 6 day. An outline of the steps: as §1
Data set [8] can be described thus: Toxicity in Sprague-Dawley rat assessed as inhibition of granulopoiesis by measuring reduction in neutrophil count at 30 mg/kg, po administered daily for 5 days measured on day 6 by microscopic analysis relative to control. The format is organism-based. Set-up: scale not given: the % may be the effect or the level left. The following applies: in vivo, 144 h, time 6 day. An outline of the steps: as §1

Apoptosis regulator Bcl-2, sequence (P10415 whole entry): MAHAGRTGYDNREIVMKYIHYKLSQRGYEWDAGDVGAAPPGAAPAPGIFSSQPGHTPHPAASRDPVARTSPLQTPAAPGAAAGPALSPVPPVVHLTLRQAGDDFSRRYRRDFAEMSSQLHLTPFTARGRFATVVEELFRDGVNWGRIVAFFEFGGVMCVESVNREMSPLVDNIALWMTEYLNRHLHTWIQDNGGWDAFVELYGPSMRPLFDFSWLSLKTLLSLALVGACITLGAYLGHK
Bcl-2-like protein 1, sequence (Q07817 whole entry): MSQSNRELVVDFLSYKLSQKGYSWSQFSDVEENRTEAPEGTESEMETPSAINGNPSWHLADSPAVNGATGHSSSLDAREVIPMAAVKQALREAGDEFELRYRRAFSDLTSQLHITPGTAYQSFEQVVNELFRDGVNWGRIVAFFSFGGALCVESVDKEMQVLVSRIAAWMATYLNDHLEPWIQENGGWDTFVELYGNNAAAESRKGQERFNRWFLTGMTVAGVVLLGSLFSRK
Induced myeloid leukemia cell differentiation protein Mcl-1, sequence (Q07820 whole entry): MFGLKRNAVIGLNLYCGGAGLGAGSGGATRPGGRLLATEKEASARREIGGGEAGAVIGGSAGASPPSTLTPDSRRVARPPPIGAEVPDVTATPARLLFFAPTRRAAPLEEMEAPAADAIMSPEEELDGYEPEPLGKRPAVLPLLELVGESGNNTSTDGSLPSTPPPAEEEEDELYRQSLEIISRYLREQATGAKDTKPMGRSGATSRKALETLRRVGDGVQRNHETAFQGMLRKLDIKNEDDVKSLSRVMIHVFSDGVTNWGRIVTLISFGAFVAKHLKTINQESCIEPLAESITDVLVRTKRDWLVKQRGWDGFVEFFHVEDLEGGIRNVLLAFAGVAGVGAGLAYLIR

With `CO[C@H]1CC[C@H](CNc2ccc(S(=O)(=O)NC(=O)c3ccc(N4CCN(CC5=C(c6ccc(Cl)cc6)CC(C)(C)CC5)CC4)cc3Oc3cnc4[nH]ccc4c3)cc2[N+](=O)[O-])CC1` [A-1211212], the Activity result was “Toxic” in data set [1], 41% in [3] and “Non-Toxic” in data set [4]. The Ki at Bcl-2-like protein 1 is 14 nM; in data set [2], over 444 nM; on Bcl-2-like protein 2, 852 nM; in data set [5], under 0.01 nM. The 50% effective concentration (EC50) in the data set with MOLT-4 is over 5000 nM.

With `CC1(C)CCC(CN2CCN(c3ccc(C(=O)NS(=O)(=O)c4ccc(N[C@H](CCN5CCOCC5)CSc5ccccc5)c(S(=O)(=O)C(F)(F)Cl)c4)cc3)CC2)=C(c2ccc(Cl)cc2)C1`, the Activity result is “Toxic” in data set [6], “Toxic” in data set [7] and 41% in data set [8]. The inhibition constant Ki on Bcl-2-like protein 1 is 0.463 nM; in data set [2] it was over 3900 nM; at Bcl-2-like protein 2 it was 2 nM; in data set [5], 0.048 nM. For the same compound, the concentration giving a half-maximal response (EC50) in the data set on MOLT-4 came out at 134 nM.

Usually Ki stands for the equilibrium dissociation constant of an inhibitor or competing ligand from its target. One may read the EC50 as the concentration giving half of the maximal effect.
